Results from ChEMBL document CHEMBL4138315, “Synthesis and Evaluation of a Novel Bivalent Selective Antagonist for the Mu-Delta Opioid Receptor Heterodimer that Reduces Morphine Withdrawal in Mice” (J Med Chem, 2018).
pIC50, pKi: −log10 of the molar value. Active and inactive are the calls of the source. The calls are words filed in the database; no cut-off is given here. Where a SMILES comes first, the peptide text is derived from it. [ ]: non-standard residue; d: D form. ξ: configuration not given here. d2Nal = N[C@H](Cc1ccc2ccccc2c1)C(=O)O; ξTic = O=C(O)C1Cc2ccccc2CN1

What was measured:
[1] = target: T1, Delta-type opioid receptor (Homo sapiens, UniProt P41143); assay: Displacement of [3H]-diprenorphine from human DOR expressed in CHO cell membranes after 80 mins by scintillation counting analysis
T1 sequence (P41143 whole entry): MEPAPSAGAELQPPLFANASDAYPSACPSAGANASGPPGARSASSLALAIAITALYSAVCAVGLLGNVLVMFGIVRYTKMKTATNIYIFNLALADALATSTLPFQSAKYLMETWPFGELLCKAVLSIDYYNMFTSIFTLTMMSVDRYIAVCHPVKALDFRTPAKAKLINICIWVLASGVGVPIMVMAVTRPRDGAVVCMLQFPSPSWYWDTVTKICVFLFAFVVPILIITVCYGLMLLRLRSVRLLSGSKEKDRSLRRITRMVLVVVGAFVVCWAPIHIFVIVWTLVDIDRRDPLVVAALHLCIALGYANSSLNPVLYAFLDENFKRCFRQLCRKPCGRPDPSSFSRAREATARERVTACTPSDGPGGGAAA
How it was run: (§1)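 Competition binding on MOR-, DOR- or MDOR-CHO membranes used a fixed 3H-diprenorphine level against competitor concentration curves; 30°C, 80 min, GF/B filtration, scintillation counting. Nonspecific binding defined with 500 nM each DMT-Tic-Ala-OH and CTAP. Ki was derived from IC50 and the 3H-diprenorphine KD in each line; MDOR data fitted with a 2-site model. N = 3-4, mean ± SEM.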

Mu-type opioid receptor [2] = target: T2, Mu-type opioid receptor (Homo sapiens, UniProt P35372); assay: Displacement of [3H]-diprenorphine from human MOR expressed in CHO cell membranes after 80 mins by scintillation counting analysis; how it was run: as §1
T2 sequence (P35372 whole entry): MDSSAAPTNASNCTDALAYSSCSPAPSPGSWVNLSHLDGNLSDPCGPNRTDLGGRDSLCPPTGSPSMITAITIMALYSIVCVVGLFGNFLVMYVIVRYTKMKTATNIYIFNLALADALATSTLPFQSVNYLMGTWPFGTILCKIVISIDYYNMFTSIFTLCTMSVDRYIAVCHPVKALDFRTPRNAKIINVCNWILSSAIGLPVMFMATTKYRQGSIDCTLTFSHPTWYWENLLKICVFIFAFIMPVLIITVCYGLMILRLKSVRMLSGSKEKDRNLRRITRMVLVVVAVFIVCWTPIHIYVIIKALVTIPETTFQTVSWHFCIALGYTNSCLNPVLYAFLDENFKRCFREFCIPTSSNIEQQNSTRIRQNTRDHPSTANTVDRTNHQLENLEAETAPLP

[3] = target: T1, Delta-type opioid receptor; assay: Antagonist activity at human DOR expressed in CHO cell membranes assessed as inhibition of CYM51010-induced [35S]-GTPgammaS binding preincubated for 5 mins followed by CYM51010 and [35S]-GTPgammaS addition measured after 80 mins; format: functional
How it was run: (§2)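 Membranes from CHO cells stably expressing human opioid receptor (N-terminal tagged) were preincubated 5 min with antagonist concentration curves, then given 1 µM CYM51010 and 0.1 nM 35S-GTPγS; 30°C, 80 min, GF/B filtration, scintillation counting. Normalized to CYM51010 alone (100%) and vehicle (0%). Fits: 1-site for MOR/DOR (IC50), 2-site for MDOR (IC50HIGH). N = 3-4, duplicate, mean ± SEM.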

Mu-type opioid receptor [4] = target: T2, Mu-type opioid receptor; assay: Antagonist activity at human MOR expressed in CHO cell membranes assessed as inhibition of CYM51010-induced [35S]-GTPgammaS binding preincubated for 5 mins followed by CYM51010 and [35S]-GTPgammaS addition measured after 80 mins; format: functional; how it was run: as §2
[5] = target: T3, Opioid receptors; mu & delta (Homo sapiens, UniProt P41143+P35372); assay: Displacement of [3H]-diprenorphine from human mu-delta opioid receptor heterodimer expressed in CHO cell membranes at high site fraction after 80 mins by scintillation counting analysis relative to control
T3 sequence (P35372 whole entry, looked up): as the sequence (P35372 whole entry) above
T3 sequence (P41143 whole entry, looked up): as the sequence (P41143 whole entry) above

[6] = target: T3, Opioid receptors; mu & delta; assay: Displacement of [3H]-diprenorphine from human mu-delta opioid receptor expressed in CHO cell membranes after 80 mins by scintillation counting analysis; how it was run: as §1
Homo sapiens [7] = organism: Homo sapiens; assay: Selectivity ratio of KiH for human mu-delta opioid receptor heterodimer expressed in CHO cell membranes to Ki for human DOR expressed in CHO cell membranes; format: cell-based
[8] = target: T3, Opioid receptors; mu & delta; assay: (§3) Antagonist activity at human mu-delta opioid receptor heterodimer expressed in CHO cell membranes assessed as inhibition of CYM51010-induced [35S]-GTPgammaS binding at high site fraction preincubated for 5 mins followed by CYM51010 and [35S]-GTPgammaS addition measured after 80 mins; format: functional; how it was run: as §2
[9] = target: T3, Opioid receptors; mu & delta; assay: as §3, with “80 mins relative to control” for “80 mins”; format: functional
How it was run: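 35S-GTPγS coupling in MDOR-CHO membranes: 5 min antagonist pre-incubation, then 1 µM CYM51010 plus 0.1 nM 35S-GTPγS, 30°C for 80 min, filtration and scintillation read. A 3-variable 2-site antagonist fit gave FHIGH, the fraction of the high-potency site. N = 3-4 independent experiments.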

Homo sapiens [10] = organism: Homo sapiens; assay: Selectivity ratio of IC50H for human mu-delta opioid receptor heterodimer expressed in CHO cell membranes to IC50 for human DOR expressed in CHO cell membranes; format: cell-based
[11] = target: T3, Opioid receptors; mu & delta; assay: Antagonist activity at human mu-delta opioid receptor heterodimer expressed in CHO cell membranes assessed as inhibition of DAMGO-induced [35S]-GTPgammaS binding preincubated for 5 mins followed by DAMGO and [35S]-GTPgammaS addition measured after 80 mins; format: functional
How it was run: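 MDOR-CHO membranes were preincubated 5 min with antagonist concentration curve, then 1 µM DAMGO and 0.1 nM 35S-GTPγS were added. Incubated 30°C, 80 min; filter harvest, scintillation counting. Normalized to agonist alone and vehicle. N = 3 independent experiments in duplicate.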

[12] = target: Kappa-type opioid receptor (Homo sapiens) (UniProt P41145); assay: Antagonist activity at human KOR expressed in CHO cell membranes assessed as inhibition of U50488-induced [35S]-GTPgammaS binding preincubated for 5 mins followed by U50488 and [35S]-GTPgammaS addition measured after 80 mins; format: functional
Sequence of Kappa-type opioid receptor (Homo sapiens) (P41145 whole entry): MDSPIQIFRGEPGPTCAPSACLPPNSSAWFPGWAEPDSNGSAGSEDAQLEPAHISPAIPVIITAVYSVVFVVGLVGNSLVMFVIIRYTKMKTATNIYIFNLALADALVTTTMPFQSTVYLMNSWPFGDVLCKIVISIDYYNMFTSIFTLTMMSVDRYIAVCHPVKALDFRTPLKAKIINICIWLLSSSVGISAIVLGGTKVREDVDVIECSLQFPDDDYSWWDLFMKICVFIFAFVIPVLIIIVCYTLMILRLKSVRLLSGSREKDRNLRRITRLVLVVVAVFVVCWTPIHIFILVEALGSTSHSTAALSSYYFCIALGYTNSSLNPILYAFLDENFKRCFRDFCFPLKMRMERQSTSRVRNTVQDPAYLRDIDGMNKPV
How it was run: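 KOR-CHO membranes (human receptor, N-terminal tag), antagonist concentration curve preincubated 5 min, then 1 µM U50,488 plus 0.1 nM 35S-GTPγS added. Incubated 30°C, 80 min; filtration and scintillation counting. Vehicle 0.1% DMSO in assay buffer with 0.1% BSA. Normalized to agonist alone (100%) and vehicle (0%). One-site curve fit; N = 3 independent experiments in duplicate.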

Mus musculus = organism: Mus musculus; assay: Antinociceptive activity in CD1 mouse assessed as reduction in CYM51010-induced nociception at 10 nmol pretreated for 5 mins followed by CYM51010 injection measured up to 2 hrs by tail flick assay; format: functional, organism-based
[13] = target: T3, Opioid receptors; mu & delta; assay: as §3, with “site fraction at 100 uM preincubated for” for “site fraction preincubated for”, “80 mins relative to control” for “80 mins”; format: functional

Compound | pKi ([1]; cho) | pKi (Mu-type opioid receptor [2]; cho) | pIC50 ([3]; cho) | pIC50 (Mu-type opioid receptor [4]; cho) | Imax [5] [%] | KiH [6] [nM] | Ratio Ki (Homo sapiens [7]) | IC50H [8] [nM] | Imax [9] [%] | Ratio IC50 (Homo sapiens [10]) | other results
N[C@@H](Cc1ccc(O)cc1)C(=O)N1Cc2ccccc2C[C@H]1C(=O)NCC(=O)NCCCCC(=O)N[C@@H](CCCCNC(=O)CNC(=O)[C@@H](Cc1cccc2ccccc12)NC(=O)[C@H](Cc1ccccc1)NC(=O)[C@@H]1CCCN1C(=O)[C@@H](N)Cc1ccc(O)cc1)C(=O)O | 6.92 | < 6.00 | 7.24 | < 6.00 |  |  |  |  |  |  | 
N[C@@H](Cc1ccc(O)cc1)C(=O)N1Cc2ccccc2C[C@@H]1C(=O)NCC(=O)NCC(=O)NCCCCCC(=O)NCCC(=O)N[C@H](CCCCNC(=O)CCNC(=O)CCCCCNC(=O)CCNC(=O)CNC(=O)[C@@H](Cc1cccc2ccccc12)NC(=O)[C@H](Cc1ccccc1)NC(=O)[C@@H]1CCCN1C(=O)[C@@H](N)Cc1ccc(O)cc1)C(=O)O |  |  |  |  | 12 | 16 | 15 | 48 | 37 | 2 | 
N[C@@H](Cc1ccc(O)cc1)C(=O)N1Cc2ccccc2CC1C(=O)O (stereo partly specified) (H-Tyr-[ξTic]-OH) |  |  |  |  |  |  |  | 250 | 44 |  | pKi [1]: 6.64; pIC50 [3]: 7.00; IC50 [11]: 36.9 nM; inhibition [12]: inactive; Activity (Mus musculus): inactive
NCCCC[C@@H](NC(=O)CCCNC(=O)CNC(=O)[C@H]1Cc2ccccc2CN1C(=O)[C@@H](N)Cc1ccc(O)cc1)C(=O)O |  |  |  |  |  |  |  | 170 | 28 |  | 
N[C@@H](Cc1ccc(O)cc1)C(=O)N1Cc2ccccc2C[C@H]1C(=O)NCC(=O)NCC(=O)NCCCCCC(=O)NCCC(=O)N[C@@H](CCCCNC(=O)CCNC(=O)CCCCCNC(=O)CCNC(=O)CNC(=O)[C@@H](Cc1cccc2ccccc12)NC(=O)[C@H](Cc1ccccc1)NC(=O)[C@@H]1CCCN1C(=O)[C@@H](N)Cc1ccc(O)cc1)C(=O)O | 6.64 | < 6.00 | 7.03 | < 6.00 |  |  |  |  |  |  | 
N[C@@H](Cc1ccc(O)cc1)C(=O)N1Cc2ccccc2C[C@H]1C(=O)NCC(=O)NCCC(=O)NCCCCCC(=O)N[C@@H](CCCCNC(=O)CCCCCNC(=O)CNC(=O)[C@@H](Cc1cccc2ccccc12)NC(=O)[C@H](Cc1ccccc1)NC(=O)[C@@H]1CCCN1C(=O)[C@@H](N)Cc1ccc(O)cc1)C(=O)O | 6.54 | < 6.00 | 7.00 | < 6.00 |  |  |  |  |  |  | 
N[C@@H](Cc1ccc(O)cc1)C(=O)N1Cc2ccccc2C[C@@H]1C(=O)NCC(=O)NCCC(=O)NCCCCCC(=O)N[C@H](CCCCNC(=O)CCCCCNC(=O)CNC(=O)[C@@H](Cc1cccc2ccccc12)NC(=O)[C@H](Cc1ccccc1)NC(=O)[C@@H]1CCCN1C(=O)[C@@H](N)Cc1ccc(O)cc1)C(=O)O |  |  |  |  | 15 | 8.1 | 35 | 20 | 41 | 5 | 
N[C@@H](Cc1ccc(O)cc1)C(=O)N1Cc2ccccc2C[C@@H]1C(=O)NCC(=O)NCCCCC(=O)N[C@H](CCCCNC(=O)CNC(=O)[C@@H](Cc1cccc2ccccc12)NC(=O)[C@H](Cc1ccccc1)NC(=O)[C@@H]1CCCN1C(=O)[C@@H](N)Cc1ccc(O)cc1)C(=O)O |  |  |  |  | 12 | 2 | 58 | 2.1 | 39 | 28 | 
N[C@@H](Cc1ccc(O)cc1)C(=O)N1Cc2ccccc2C[C@H]1C(=O)NCC(=O)NCC(=O)N[C@@H](CCCCNC(=O)CNC(=O)[C@@H](Cc1cccc2ccccc12)NC(=O)[C@H](Cc1ccccc1)NC(=O)[C@@H]1CCCN1C(=O)[C@@H](N)Cc1ccc(O)cc1)C(=O)O | 6.57 | < 6.00 | 7.24 | < 6.00 |  |  |  |  |  |  | 
N[C@@H](Cc1ccc(O)cc1)C(=O)N1Cc2ccccc2C[C@@H]1C(=O)NCC(=O)NCC(=O)N[C@H](CCCCNC(=O)CNC(=O)[C@@H](Cc1cccc2ccccc12)NC(=O)[C@H](Cc1ccccc1)NC(=O)[C@@H]1CCCN1C(=O)[C@@H](N)Cc1ccc(O)cc1)C(=O)O |  |  |  |  | 12 | 2.5 | 110 | 3.4 | 43 | 17 | 
N[C@@H](Cc1ccc(O)cc1)C(=O)N1Cc2ccccc2C[C@H]1C(=O)NCC(=O)NCCCC(=O)N[C@@H](CCCCNC(=O)CCNC(=O)CNC(=O)[C@@H](Cc1cccc2ccccc12)NC(=O)[C@H](Cc1ccccc1)NC(=O)[C@@H]1CCCN1C(=O)[C@@H](N)Cc1ccc(O)cc1)C(=O)O | 7.01 | < 6.00 | 7.17 | < 6.00 |  |  |  |  |  |  | 
N[C@@H](Cc1ccc(O)cc1)C(=O)N1Cc2ccccc2C[C@@H]1C(=O)NCC(=O)NCCCC(=O)N[C@H](CCCCNC(=O)CCNC(=O)CNC(=O)[C@@H](Cc1cccc2ccccc12)NC(=O)[C@H](Cc1ccccc1)NC(=O)[C@@H]1CCCN1C(=O)[C@@H](N)Cc1ccc(O)cc1)C(=O)O |  |  |  |  | 9 | 1.3 | 78 | 1.6 | 43 | 43 | 
NCCCC[C@H](NC(=O)CCCNC(=O)CNC(=O)[C@@H]1Cc2ccccc2CN1C(=O)[C@@H](N)Cc1ccc(O)cc1)C(=O)O | 6.60 |  |  |  |  |  |  |  |  |  | 
NC(=O)[C@@H](Cc1ccc2ccccc2c1)NC(=O)[C@H](Cc1ccccc1)NC(=O)[C@@H]1CCCN1C(=O)[C@@H](N)Cc1ccc(O)cc1 (H-YPF[d2Nal]-NH2) |  |  |  |  |  |  |  | > 1000 |  |  | pKi (Mu-type opioid receptor [2]): < 6.00; pIC50 (Mu-type opioid receptor [4]): < 6.00; IC50 [11]: >= 3333 nM; inhibition [12]: inactive; Imax [13]: 0.43%
